# From PubChem
# MrgX1 antag – antagonists of human MrgX1 receptor, primary screen, HEK293 cells, Fluo-4 calcium flux | BAM8-22 antagonism; active compounds read low | B-score at 10 µM | 1.3% of 310,000 active | AID 588676, 2011;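 active means calcium-response B-score plate-corrected more than 3 library SD below zero, starting fluorescence within 5 deviations, no agonist response on first addition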;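 further: peak minus trough fluorescence over baseline after final BAM8-22 challenge near maximal dose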
# Target sequence (Q96LB2 whole entry, looked up): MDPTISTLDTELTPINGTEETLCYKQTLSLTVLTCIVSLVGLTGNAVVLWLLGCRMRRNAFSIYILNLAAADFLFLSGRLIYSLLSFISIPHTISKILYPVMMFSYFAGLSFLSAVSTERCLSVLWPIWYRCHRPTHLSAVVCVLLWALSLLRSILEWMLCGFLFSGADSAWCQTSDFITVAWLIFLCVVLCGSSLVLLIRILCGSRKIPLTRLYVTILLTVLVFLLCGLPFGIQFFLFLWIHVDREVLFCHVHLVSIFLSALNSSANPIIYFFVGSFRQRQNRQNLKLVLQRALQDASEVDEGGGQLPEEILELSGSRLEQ
# RGS4 block – RGS4 inhibitors, primary screen, cell-based, HEK293 M3R inducible RGS4, calcium flux; Regulator of G-protein signaling 4 (Homo sapiens), P49798; Fluo-4 calcium flux; active compounds read high; triggered by carbachol at its EC20; B-score at 10 µM; 0.45% of 310,000 active;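 active means B-score, a plate-corrected calcium signal, over three deviations above library mean, with baseline fluorescence within five deviations of library mean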;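 further: RGS4 expression induced by doxycycline in cells with stable M3 receptor; B-score is computed from the integrated fluorescence ratio over baseline after carbachol; higher B-score means a larger calcium signal and so more RGS4 inhibition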
# Target sequence (P49798 whole entry, looked up): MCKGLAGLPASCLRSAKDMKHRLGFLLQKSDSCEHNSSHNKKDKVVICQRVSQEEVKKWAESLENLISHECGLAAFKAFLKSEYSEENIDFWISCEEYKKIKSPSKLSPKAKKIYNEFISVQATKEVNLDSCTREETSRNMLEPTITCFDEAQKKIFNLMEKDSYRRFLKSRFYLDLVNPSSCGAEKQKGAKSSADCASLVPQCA
# MrgX1 agonist – agonists of human MrgX1 receptor, primary screen, HEK293 cells, Fluo-4 calcium flux | B-score at 10 µM | Fluo-4 calcium fluorescence, agonist mode; active compounds read high | 0.44% of 310,000 active | Mas-related G-protein coupled receptor member X1 (Homo sapiens), Q96LB2;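 active means calcium response B-score plate-corrected fluorescence ratio at least 3 library SD, with starting fluorescence B-score inside 5 SD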
#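 System: HEK293 cells stably expressing human MrgX1 receptor; Dosing: test compound in the initial addition of three; Schedule: overnight plating, then 30 min 37 °C plus 30 min room-temperature dye loading; Detection: kinetic calcium dye fluorescence, Fluo-4 NW; Controls: per-plate positive and negative controls for Z′ factor.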
# MrgX1 allo act – positive allosteric modulators of MrgX1, primary screen, HEK293 cells, Fluo-4 calcium flux. Mas-related G-protein coupled receptor member X1 (Homo sapiens), Q96LB2. FDSS; active compounds read high. B-score at 10 µM. 0.63% of 310,000 active. AID 588675, 2011;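 active means plate-corrected calcium response at least 3 library SD above typical, normal starting fluorescence, not activating the receptor alone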;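 further: compound read alongside a low EC10 to EC30 dose of BAM8-22 agonist; peak minus trough fluorescence over baseline measured at the second addition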
# RGS4 pot – RGS4 potentiators or activators, primary screen, cell-based, HEK293 M3R inducible RGS4, calcium flux; carbachol calcium flux Fluo4; active compounds read low; B-score at 10 µM; 0.92% of 310,000 active;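 active means B-score of the integrated calcium signal more than 4 SD below the library mean, with starting fluorescence not abnormally high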;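 further: negative B-score means reduced calcium response which marks RGS4 activation or potentiation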
#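 System – HEK293 FlpIn-TREx cells, stable M3R, doxycycline-inducible RGS4 · Reagent – ECmax carbachol challenge · Times – compound preincubation 20 min at room temperature before agonist · Technique – Fluo4 fluorescence kinetic imaging of calcium · Measure – B score of integrated Fluo4 ratio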
# MrgX1 ant reconf – MrgX1 receptor antagonists, duplicate retest, confirmation, HEK293 cells, Fluo-4 calcium flux | shares compounds with MrgX1 antag | remaining BAM8-22 calcium response % of control (active compounds read low), % at 10 µM | 19% of 2,300 active | BAM8-22 calcium flux; active compounds read low;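 active means remaining agonist calcium response no higher than 100% minus 3 SD of agonist-only control wells, with starting fluorescence near control levels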;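 further: agonist BAM8-22 given at a near maximal EC90 to ECmax level; peak minus minimum fluorescence divided by baseline after agonist addition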
# HEK293 Ca flux – nonspecific calcium signal in parental HEK293, confirmation, counter-screen for MrgX1 antagonist project, parental HEK293 cells, Fluo-4 calcium flux | shares compounds with MrgX1 antag | Fluo-4 calcium fluorescence, FDSS | fluorescence ratio F(max-min)/F0 at 10 µM | 2% of 4,000 active | AID 624111, 2012;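 active means duplicate-averaged calcium fluorescence ratio at least three times the standard deviation of buffer wells, a nonspecific response in parental cells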
# HEK293 Ca counter – calcium response in parental HEK293 cells, primary screen, counter-screen for MrgX1 allosteric activator project, cell-based, Fluo-4 calcium flux, duplicate. shares compounds with MrgX1 antag. Fluo-4 fluorescence ratio; active compounds read high. fluorescence ratio F(max-min)/F0 at 10 µM. 0.4% of 4,000 active. AID 624114, 2012;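 active means calcium fluorescence ratio, averaged over duplicates, at least 3 SD of the buffer-well ratio, meaning a nonspecific response in receptor-free cells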;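 further: untransfected parental HEK293 lacking MrgX1 used as counterscreen for MrgX1 allosteric activators; fluorescence change taken during the second addition on a kinetic imager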
# HEK293 Ca cntr2 – calcium response in parental HEK293 cells, primary screen, counter-screen for MrgX1 agonist project, cell-based, Fluo-4 calcium flux, duplicate, agonist mode. shares compounds with MrgX1 antag. Fluo-4 calcium fluorescence (FDSS); active compounds read high. fluorescence ratio F(max-min)/F0 at 10 µM. 8.7% of 4,000 active. AID 624115, 2012;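 active means calcium fluorescence ratio at least three times the spread of buffer wells, meaning a non-specific response in parental cells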
# * = called active by the depositor; i = inactive; . = no result given. In the library only some 3.5% were active in any assay of this set; here they are far more common.
SMILES,MrgX1 antag,RGS4 block,MrgX1 agonist,MrgX1 allo act,RGS4 pot,MrgX1 ant reconf,HEK293 Ca flux,HEK293 Ca counter,HEK293 Ca cntr2
O=C(COc1ccc(Cl)cc1)NCc1ccc(F)cc1,i,i,i,i,i,.,.,.,.
CCOC(=O)c1ccc(-c2c(C(=O)OCC)oc3cc(O)c(CC)cc3c2=O)o1,-4.8*,i,i,i,i,80%*,i,i,i
NC(=S)Cc1ccc(Cl)cc1Cl,i,i,i,i,i,.,.,.,.
COc1ccc(-c2nc(N3CCC(C)CC3)[nH]c(=O)c2C#N)cc1,-5.6*,i,i,i,i,i,i,i,i
C=CCOc1ccc(C2CC(C)=NN2c2ccccc2)cc1 (stereo not drawn),i,i,i,i,i,.,.,.,.
OCCC1CN(C/C=C/c2ccco2)CCN1Cc1ccccc1 (stereo not drawn),-5.2*,i,i,i,i,i,i,i,i
O=C(N/C(=C/c1ccc([N+](=O)[O-])cc1)C(=O)N1CCOCC1)c1ccco1,i,i,i,i,i,.,.,.,.
CC(=O)Nc1ccc(S(=O)(=O)Nc2nc3ccccc3nc2Nc2ccc(N)cc2)cc1,-6.2*,i,i,i,i,75%*,i,i,i
COc1cccc(/C=C/C(=O)N2CCN(S(=O)(=O)c3ccccc3)CC2)c1OC,i,i,i,i,i,.,.,.,.
Cc1ccc(N=C2C(=O)Nc3ccc(Br)cc32)cc1,i,i,i,i,i,.,.,.,.
O=C(Nc1ccccc1C(=O)O)c1ccc(Br)c(S(=O)(=O)NCc2ccccc2)c1,i,i,i,i,i,.,.,.,.
O=C1COc2ccc(S(=O)(=O)CCC(=O)NC3CCCCC3)cc2N1,i,i,i,i,i,.,.,.,.
CCNC(=S)N/N=C/c1ccc(OCC(=O)Nc2ccc(C)cc2)cc1,-10*,i,i,i,i,i,i,i,i
Cc1ccc(NC(=O)NCC2CCN(Cc3cccc(Cl)c3)CC2)c(Cl)c1,i,i,i,i,i,.,.,.,.
CCOc1ccc(OCC)c(NC(=O)Nc2ccc3c(c2)N(C)C(=O)CS3)c1,-6.3*,i,i,i,i,80%*,i,i,i
Cc1ccc(-c2csc(NC(=O)c3ccc4c(=O)n5c(nc4c3)CCCCC5)n2)cc1,-5.5*,i,i,i,i,71%*,i,i,i
Cc1ccc(NC(=O)COC(=O)Cc2ccsc2)cc1S(=O)(=O)N1CCOCC1,-5.4*,i,i,i,i,i,i,i,i
Cc1sc2ncn(CC(=O)NCC(=O)N3CCN(c4ccc(F)cc4)CC3)c(=O)c2c1C,i,i,i,i,i,.,.,.,.
CC1(C)CC(=O)c2c(-c3cccs3)n[nH]c2C1,-5.4*,i,i,i,i,i,i,i,i
COc1ccc(S(=O)(=O)Nc2cccc(C)n2)c2ccccc12,i,i,i,i,i,.,.,.,.
O=C(NCC1CCN(Cc2cccc(Cl)c2)CC1)Nc1ccccc1Cl,-5.7*,i,i,i,i,i,i,i,i
CCCCC(=O)NC1=C(C(=O)OC)SCC1,-4.9*,i,i,i,i,i,i,i,i
